# OX1R antag-1: antagonists of human orexin 1 receptor. O43613. inhibition, % at 5 µM. AID 434989. CHO/OX1R cells, Fluo-8 calcium fluorescence, orexin A. 0.43% of 330,000 active;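 active = inhibition above its plate's threshold, mean inhibition of all tested compounds on the plate plus 3 SD, cut at about 37% in these data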;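 also: 0% = orexin A challenge wells and 100% = SB-334867-A antagonist wells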
# CHO parental Ca: signal in parental CHO cells, OX1R antagonist counter-screen. parental CHO-K1, ATP-induced calcium, Fluo-8 fluorescence. inhibition, % at 5.6 µM. 0.63% of 330,000 active;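 active = inhibition above that plate's mean sample inhibition plus 3 SD, cut at about 26% in these data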;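 also: 0% = ATP-challenged DMSO wells and 100% = DMSO wells without ATP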
#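 Assay system: untransfected parental CHO cell line. Also added: ATP agonist challenge. Dosing: one dose, 5.6 µM nominal. Measured by: Fluo-8 fluorescence. Read-out: % inhibition. Benchmarks: ATP wells versus no-ATP DMSO wells. Repeats: no replicates.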
# TAAR1 ag: human TAAR1 agonism. Q96RJ0. CHO RD-HGA16 TAAR1, Fluo-8 calcium fluorescence; vehicle wells 0%, saturating PEA agonist 100%. activation, % at 3 µM. 0.99% of 360,000 active. AID 624467;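 active = activation above the mean activation of all test compounds in the run plus 3 SD, cut at about 38% in these data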
# Target sequence (Q96RJ0 whole entry, looked up): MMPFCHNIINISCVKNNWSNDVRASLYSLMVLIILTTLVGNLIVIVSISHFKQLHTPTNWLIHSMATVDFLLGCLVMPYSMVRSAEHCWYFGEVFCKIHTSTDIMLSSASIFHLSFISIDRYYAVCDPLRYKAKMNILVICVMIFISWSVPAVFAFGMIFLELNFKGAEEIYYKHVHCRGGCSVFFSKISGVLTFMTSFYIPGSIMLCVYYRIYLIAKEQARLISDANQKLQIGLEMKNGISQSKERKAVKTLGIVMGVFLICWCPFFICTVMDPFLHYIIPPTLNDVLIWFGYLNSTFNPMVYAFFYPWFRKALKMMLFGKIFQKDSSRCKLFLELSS
#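 Benchmarks: low control DMSO, high control PEA (EC100); System: CHO RD-HGA16 cells carrying human TAAR1 plus Gα16; Detection: Fluo-8 fluorescence, 5 s baseline then 140 s kinetic read; Schedule: 17-24 h plating, Fluo-8 75 min 37 °C, 30 min RT; Read-out basis: % activation from peak over basal fluorescence ratio, DMSO-to-PEA scaled.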
# GPR7 antag: blocks human GPR7 receptor signaling | P48145 | GPR7-expressing cells, fluorescence antagonist assay | inhibition, % at 4.4 µM | 1.1% of 290,000 active; in the data active = inhibition above about 16%, passing the limit was not always enough;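 also: cells stimulated with the agonist NPW; 0% = agonist with vehicle and 100% = vehicle without agonist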
# Target sequence (P48145 whole entry, looked up): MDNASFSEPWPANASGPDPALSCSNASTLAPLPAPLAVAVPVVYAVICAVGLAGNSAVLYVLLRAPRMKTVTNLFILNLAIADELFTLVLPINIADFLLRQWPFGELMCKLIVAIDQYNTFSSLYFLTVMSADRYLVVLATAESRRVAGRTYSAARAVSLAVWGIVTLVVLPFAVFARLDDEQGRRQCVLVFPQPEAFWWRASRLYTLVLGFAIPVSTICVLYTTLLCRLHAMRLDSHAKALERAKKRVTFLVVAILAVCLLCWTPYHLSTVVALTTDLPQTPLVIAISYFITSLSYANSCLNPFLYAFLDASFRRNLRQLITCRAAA
# OX1R antag-2: blocks the human orexin 1 receptor; 1.8% of 330,000 active; O43613; OX1R-expressing cells, FRET antagonist read-out; inhibition, % at 6.6 µM; AID 485270; in the data active = inhibition mostly above about 38%, no sharp cut-off; inactive = mostly below about 40%;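 also: 0% = agonist challenge alone and 100% = reference antagonist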
# TAAR1 antag: human TAAR1 antagonism; inhibition, % at 3 µM; 1.5% of 360,000 active; Q96RJ0; AID 624466; CHO RD-HGA16 TAAR1, Fluo-8 calcium fluorescence, antagonist;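 active = inhibition above a per-plate cutoff, the mean inhibition of test compounds on that plate plus 3 SD, cut at about 49% in these data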;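 also: 0% = DMSO plus EC80 beta-PEA response and 100% = DMSO alone without agonist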
#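 System: CHO RD-HGA16 cells bearing hTAAR1. Reagent: EC80 β-phenethylamine stimulus. Schedule: seeding 17-24 h prior, 75-min 37 °C, 30-min RT dye loading. Signal: Fluo-8 intracellular calcium dye fluorescence, real-time kinetic reads. Read-out: % inhibition from peak post-agonist over basal fluorescence ratio. Benchmarks: vehicle wells and EC80 agonist wells. Replicates: n of 1.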
# OX1R HTRF confirm: OX1R (human) antagonism, HTRF confirmed. 49% of 1,800 active. shares compounds with OX1R antag-2. OX1R-expressing cells, HTRF antagonist assay. AID 492964. inhibition, % at 6.6 µM; in the data active = inhibition above about 55%;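 also: CHO cells expressing OX1R stimulated with orexin A at about EC80; 0% = agonist challenge alone and 100% = reference antagonist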
# CHO-K1 HTRF cnt: counter-screen: parental CHO-K1 HTRF response | shares compounds with OX1R antag-2 | parental CHO-K1 cells, HTRF counterscreen | inhibition, % at 6.6 µM | 48% of 1,800 active | AID 493232; in the data active = inhibition above about 17%;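 also: 0% = agonist challenge with vehicle and 100% = vehicle alone without agonist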
# Starred values were filed as active, the others as inactive; · = not tested or not shown. Rows were chosen to be rich in hits. Some 4.6% of all compounds tested hit in one or more screens of this group.
SMILES,OX1R antag-1,CHO parental Ca,TAAR1 ag,GPR7 antag,OX1R antag-2,TAAR1 antag,OX1R HTRF confirm,CHO-K1 HTRF cnt
Cc1cccc(C)c1OCC(=O)NNC(=O)CCNC(=O)c1ccc(Br)cc1,-21.9,-6.6,0.4,-0.1,11.2,-16.4,·,·
COc1cc2c(cc1NC(=O)CCCCCN1C(=O)CCC1=O)oc1ccccc12,26.2,-26.8,-0.1,-2.6,80.4*,4.2,83.7*,14.0
COc1ccc(Nc2ccc(N3C(=O)CC(C)C3=O)cc2[N+](=O)[O-])cn1 (centres undefined),-13.3,11.7,4.6,0.2,78.4*,-2.8,41.2,38.9*
CSc1nc2nc(-c3cccs3)cc(C(F)(F)F)c2c(=O)[nH]1,-14.1,0.3,0.7,-12.2,7.4,-1.6,·,·
CN(C(=O)COC(=O)/C=C/c1cccc([N+](=O)[O-])c1)C1CCS(=O)(=O)C1 (centres undefined),-18.3,-10.7,1.1,-10.8,90.2*,-3.5,40.9,43.0*
CCCCn1c(CNC(=O)c2cccs2)nc2ccccc21,-31.6,-3.8,1.3,-13.9,11.8,-6.5,·,·
CCN(CC)S(=O)(=O)c1ccc(C(=O)NN(C)C2=NS(=O)(=O)c3ccccc32)cc1,-19.1,-4.3,0.9,-0.4,6.2,-6.7,·,·
Cc1c(Cl)c([N+](=O)[O-])nn1Cc1ccc(C(=O)N/N=C\c2ccccn2)o1,-19.6,19.7,6.9,-9.3,18.1,-18.5,·,·
O=C(Cc1cccs1)N/N=C\c1ccc([N+](=O)[O-])s1,-14.0,-12.4,13.6,1.4,46.6,-2.9,·,·
COc1cc2c(=O)n(CCC(=O)NCC3CCCO3)c(=O)n(CC(=O)c3ccc(Cl)cc3)c2cc1OC (centres undefined),-35.3,-4.1,2.9,-11.2,92.7*,-34.1,27.0,1.8
CC(C(=O)N1CCc2ccccc2C1)N(c1ccccc1)S(C)(=O)=O (centres undefined),-19.5,-16.9,4.1,-0.1,4.2,-3.4,·,·
CCN(CC(=O)Nc1c(F)cccc1F)C(=O)c1cccc(S(=O)(=O)N2CCc3ccccc3C2)c1,-17.5,-1.7,3.4,·,11.0,5.8,·,·
Fc1ccc(NC(=S)Nc2cccnc2)c(Cl)c1,-8.6,-3.4,0.2,-3.7,97.5*,-8.7,17.7,3.1
c1ccc2c(c1)OCC(CNCC1COc3ccccc3O1)O2 (centres undefined),-25.4,-14.9,4.7,-6.3,9.4,1.0,·,·
CCCCN(C)Cc1c(O)ccc2c(-c3ccccc3)cc(=O)oc12,-37.5,-25.1,3.8,-11.5,85.1*,-5.8,36.6,15.5
O=c1ccn([C@@H]2O[C@H](CNS(=O)(=O)c3csc(-c4ccno4)c3)[C@@H](O)[C@H]2O)c(=O)[nH]1,·,·,0.5,·,·,-17.5,·,·
O=[n+]1c2c(n([O-])c3cc(F)ccc31)CCCC2,-9.1,-1.6,0.2,-0.1,81.8*,9.6,36.3,53.7*
CCN(CC)c1ccc(NC(=O)c2cc3ccccc3o2)c(C)c1,2.4,-1.1,25.9,-13.6,79.7*,23.2,58.5*,9.4
CCOC(=O)c1c(N)n(CCOC(=O)c2cccs2)c2nc3ccccc3nc12,-3.1,-10.8,10.8,23.8,78.3*,21.3,55.6*,7.2
CCC(=O)Nc1ccc2oc(-c3ccccc3Br)nc2c1,22.9,5.2,25.6,6.3,84.3*,2.3,51.0,0.2
O=C1N(c2ccccc2C(F)(F)F)O[C@]1(c1ccccc1)C1CCCCC1,-10.7,-23.5,3.1,·,6.3,8.3,·,·
COC(=O)c1sc(NC(=O)c2c(C)noc2C)nc1C,-10.7,-1.0,0.2,-7.5,27.7,-9.3,·,·
O=C(Cc1ccc(NC(=O)C2CCN(C(=O)C3CC3)CC2)cc1)Nc1cccc(C(=O)N2CCCC2)c1,·,·,-0.7,·,·,3.7,·,·
COCCCNC(=O)c1cc2c(=O)n3cccc(C)c3nc2n(C(C)C)c1=N,-19.4,-3.9,0.8,-4.8,81.4*,6.4,47.9,37.6*
CC1=C(C(=O)OC2CCCCC2)C(c2ccc(C)o2)C2=C(CCCC2=O)N1 (centres undefined),-32.2,-14.8,-0.2,9.4,99.4*,-5.8,87.4*,-0.9
SMILES,OX1R antag-1,CHO parental Ca,TAAR1 ag,GPR7 antag,OX1R antag-2,TAAR1 antag,OX1R HTRF confirm,CHO-K1 HTRF cnt
O=C(N/N=C/C(Cl)=C\c1ccccc1)c1cccs1,14.7,1.6,0.1,-4.4,86.6*,-7.3,61.9*,8.6
COc1ccc2nc(NC(=O)C3CCCN3S(=O)(=O)c3ccc(C)cc3)sc2c1 (centres undefined),11.3,-6.5,3.1,-21.8,79.8*,-10.8,50.4,7.0
O=C(Nc1ccccc1)C1CCCCN1S(=O)(=O)c1ccccc1 (centres undefined),11.1,-7.8,-0.6,-4.8,79.7*,-16.6,60.4*,2.4
CCc1nnc(N/N=C/c2cc(C)c(C)cc2C)n1N,·,·,1.3,-11.0,·,12.6,·,·
CCOC(=O)[C@]12CCC=C1N(CCC1=CCCCC1)C(=O)[C@H](CC(=O)NCc1cccc3ccccc13)C2,·,·,9.1,·,·,-14.5,·,·
Cc1cc(F)ccc1-c1cc(C(=O)NCc2ccccc2)[nH]n1,·,·,2.1,·,·,0.1,·,·
Cc1ccc(C)c(CNS(=O)(=O)c2c(C)[nH]c(C)c2C(=O)N2CCCCC2)c1,-30.4,-22.3,2.3,-1.2,18.1,-20.0,·,·
Cc1cc(OCC(=O)NCCc2c[nH]c3ccccc23)c2c(C)c(C)c(=O)oc2c1,-32.4,-7.9,1.3,0.5,86.0*,43.8,32.7,5.1
CC1CCCC(C)N1C(=O)COC(=O)c1cc(S(=O)(=O)N2CCOCC2)ccc1Cl (centres undefined),-24.4,-3.7,14.3,·,13.1,-41.0,·,·
CNC(=O)c1cc2c(=O)n3cc(C)ccc3nc2n(C(C)C)c1=N,-21.5,6.5,-0.3,-10.2,144.9*,2.4,52.2,71.0*
CC(=O)Nc1ccc2oc(-c3ccccc3Br)nc2c1,2.9,-10.4,3.9,0.8,78.4*,13.5,42.4,0.2
O=C(CC1SC(N2CCCCC2)=NC1=O)Nc1cccc(C(=O)N2CCCC(C(F)(F)F)C2)c1 (centres undefined),·,·,8.9,·,·,-11.6,·,·
O=C1c2cc(S(=O)(=O)NCCO)ccc2-c2ccc(S(=O)(=O)NCCO)cc21,-2.9,0.9,2.2,0.6,79.4*,5.7,61.4*,63.9*

# Screening data deposited in PubChem by The Scripps Research Institute Molecular Screening Center.
